Measured values collected from several papers.
Lines come from different studies, so protocols differ.
Cell line: NCI-H460
Read-out: cell growth or viability

O=C(O)/C=C/c1ccc(O)c(O)c1 gave an IC50 of 3.9 µM (MTT).
The IC50 of C=C(Cl)C(=O)Nc1cc(Nc2nc(N3CCc4sccc4C3)c3sccc3n2)c(OC)cc1N(C)CCN(C)C is reported as 2.33 µM (MTT).
C(/Cc1ccc(OCc2ccccc2)cc1)=C(\COCc1ccccc1)c1ccc(OCc2ccccc2)cc1 gave an IC50 of 48.3 µg/mL (MTT; 24 h).
O=C1NCCc2[nH]c(-c3ccncc3)cc21 gave an IC50 of 10 µM.
O=c1[nH]cc(S(=O)(=O)Nc2cccc(-c3nnc(-c4cccc(Cl)c4)o3)c2)c(=O)[nH]1 has an IC50 of 2.83 µM (MTT; 24 h).
COc1ccc(C/C=C(/CO)c2ccc(OC)cc2)cc1 has an IC50 of 30.9 µg/mL (MTT; 24 h).
The IC50 of CC(=O)c1ccc(/N=N/c2cc(/C=C/C(=O)O)ccc2O)cc1 is reported as over 50 µM (MTT).
For COc1ccc(C/C=C/c2cc(OC)cc(OC)c2)cc1, the IC50 was 77.3 µg/mL (MTT; 24 h).
With COc1cccc2c1C(=O)c1c(O)c3c(c(O)c1C2=O)C[C@@](O)(C(=O)CO)C[C@@H]3O[C@H]1C[C@H](N)[C@H](O)[C@H](C)O1 the IC50 was 4.29 µM (SRB).
OCc1ccc2c(c1C#Cc1ccc(O)cc1)C(c1ccc(O)cc1)(c1ccc(O)cc1)c1cc(O)ccc1-2 has an IC50 of over 50 µM (MTT; 48 h).
For CC(C)C[C@H](NC(=O)[C@H](Cc1ccccc1)NC(=O)c1cnccn1)B(O)O, the IC50 was 0.03 µM (ATP luminescence).
For C=C(Cl)C(=O)Nc1cc(Nc2nc(Nc3cnn(C)c3)c3sccc3n2)c(OC)cc1N(C)CCN(C)C, the IC50 was 3.22 µM (MTT).
The IC50 of CC(=O)c1cccc(/N=N/c2cc(/C=C/C(=O)O)ccc2O)c1 is reported as over 50 µM (MTT).
With Cc1cccc(-n2ncc(Br)c(Br)c2=O)c1 the IC50 was 1.43 µM (resazurin; 96 h).
With C=CC(=O)Nc1cc(Nc2nccc(-c3cn(C)c4ccccc34)n2)c(OC)cc1N(C)CCN(C)C the IC50 was 1.97 µM (MTT).
O=C/C(=C/Cc1ccc(O)cc1)c1ccc(O)cc1 has an IC50 of 26.9 µg/mL (MTT; 24 h).
For CCC(=O)Nc1cc(Nc2nc(N3CCc4sccc4C3)c3cccnc3n2)c(OC)cc1N(C)C, the IC50 was 4.95 µM (MTT).
For O=c1[nH]cc(F)c(=O)[nH]1, the IC50 was 3 µM (MTT; 72 h).
OCC(CCc1ccc(O)cc1)c1ccc(O)cc1 (centres unmarked) has an IC50 of 55 µg/mL (MTT; 24 h).
For COc1cc2oc(-c3ccc(O)cc3)cc(=O)c2c(O)c1OC, the IC50 was 26.2 µM (48 h).
For C=CC(=O)Nc1cc(Nc2nc(N3CCc4sccc4C3)c3cccnc3n2)c(OC)cc1N1CCN(CCO)CC1, the IC50 was 8.03 µM (MTT).
For O=C(O)c1cc(O)c(O)c(O)c1, the IC50 was 14.9 µM (MTT).
With C=CC(=O)Nc1cc(Nc2nc(N3CCc4sccc4C3)c3cccnc3n2)c(OC)cc1N(C)CCN(C)C the IC50 was 5.68 µM (MTT).
The IC50 of O=c1[nH]cc(F)c(=O)[nH]1 is reported as 43.1 µM (MTT; 48 h).
With C=CC(=O)Nc1cc(Nc2nc(N3CCc4sccc4C3)c3sccc3n2)c(OC)cc1N1CCN(C)CC1 the IC50 was 0.913 µM (MTT).
Oc1ccc(C/C=C(/COCc2ccccc2)c2ccc(OCc3ccccc3)cc2)cc1 has an IC50 of 27.9 µg/mL (MTT; 24 h).
C=CC(=O)Nc1cc(Nc2nc(Nc3cnn(C)c3)c3sccc3n2)c(OC)cc1N(C)CCN(C)C has an IC50 of over 50 µM (MTT).
The IC50 of COc1cc(CNC(=O)CCCC/C=C/C(C)C)ccc1OCc1cn(-c2ccc(C#N)cc2)nn1 is reported as 5.55 µM (SRB).
With COc1cc(C/C=C/c2ccc(O)cc2)ccc1O the IC50 was 19.9 µg/mL (MTT; 24 h).
